Source: ChEMBL document CHEMBL1149885, “Active core structure of terfestatin A, a new specific inhibitor of auxin signaling” (Bioorg Med Chem, 2008)
Active and inactive are the calls of the source. The calls are words filed in the database; no cut-off is given here.

Tested on: Arabidopsis
Assay: Inhibition of indole-3-acetic acid-induced GUS reporter gene expression in Arabidopsis BA3 at 50 uM after 5 hrs
Assay type: functional, organism-based
In short: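 Arabidopsis BA3::GUS seedlings (GUS under an auxin-responsive promoter) were grown vertically for 5 days under continuous light. They were moved into GM (0.5x MS salts, 1% sucrose, B5 vitamins, 0.2 g/L MES, pH 5.8) holding 50 µM derivative plus 1 µM IAA for 5 h. GUS was then stained histochemically with 1 mM X-Gluc at 37 °C for 3–4 h.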

SMILES	Activity
OC[C@H]1O[C@@H](Oc2cc(-c3ccccc3)c(O)cc2-c2ccccc2)[C@H](O)[C@@H](O)[C@@H]1O	Active
OC[C@H]1O[C@@H](Oc2c(O)cc(O)cc2-c2ccccc2)[C@H](O)[C@@H](O)[C@@H]1O	inactive
CCCCOc1ccc(-c2c(O)cc(-c3ccccc3)c(O[C@@H]3O[C@H](CO)[C@@H](O)[C@H](O)[C@H]3O)c2O)cc1	inactive
CC(C)COc1c(-c2ccccc2)cc(O)c(-c2ccccc2)c1O	inactive
CCOC(=O)CCCCOc1ccc(-c2cc(O)c(-c3ccccc3)c(O)c2O[C@@H]2O[C@H](CO)[C@@H](O)[C@H](O)[C@H]2O)cc1	inactive
Cc1ccc(-c2c(O)cc(-c3ccccc3)c(O[C@@H]3O[C@H](CO)[C@@H](O)[C@H](O)[C@H]3O)c2O)cc1	inactive
COc1cc(-c2ccccc2)c(O[C@H]2O[C@@H](CO)[C@H](O)[C@@H](O)[C@@H]2O)c(O)c1-c1ccccc1	inactive
CCCOc1c(-c2ccccc2)cc(O)c(-c2ccccc2)c1O	Active
OC[C@H]1O[C@@H](Oc2ccc(O)c(-c3ccccc3)c2O)[C@H](O)[C@@H](O)[C@@H]1O	inactive
COC(=O)c1ccc(-c2cc(O)c(-c3ccccc3)c(O)c2O[C@@H]2O[C@H](CO)[C@@H](O)[C@H](O)[C@H]2O)cc1	inactive
CC(=O)OC[C@H]1O[C@@H](Oc2c(-c3ccccc3)cc(O)c(-c3ccccc3)c2O)[C@H](OC(C)=O)[C@@H](OC(C)=O)[C@@H]1OC(C)=O	inactive
Oc1cc(-c2ccccc2)c(OCC2CCCCC2)c(O)c1-c1ccccc1	inactive
Oc1cc(-c2ccccc2)c(OCCCCCl)c(O)c1-c1ccccc1	Active
COCOc1c(-c2ccccc2)cc(O)c(-c2ccccc2)c1O	Active
OC[C@H]1O[C@@H](Oc2c(-c3ccccc3)cc(O)c(-c3cccc4ccccc34)c2O)[C@H](O)[C@@H](O)[C@@H]1O (single isomer, unassigned)	inactive
CCCCCCOc1c(-c2ccccc2)cc(O)c(-c2ccccc2)c1O	inactive
CCCCOc1ccc(-c2cc(O)c(-c3ccccc3)c(O)c2O[C@@H]2O[C@H](CO)[C@@H](O)[C@H](O)[C@H]2O)cc1	inactive
CCCCCOc1c(-c2ccccc2)cc(O)c(-c2ccccc2)c1O	Active
CCCCOc1c(-c2ccccc2)cc(O)c(-c2ccccc2)c1O	Active
CCOc1c(-c2ccccc2)cc(O)c(-c2ccccc2)c1O	Active
COc1c(O[C@@H]2O[C@H](CO)[C@@H](O)[C@H](O)[C@H]2O)c(-c2ccccc2)cc(O)c1-c1ccccc1	inactive
Oc1cc(-c2ccccc2)c(OCC2CC2)c(O)c1-c1ccccc1	inactive
